# DNMT1 inh: human DNMT1 methyltransferase inhibitors, primary screen, biochemical, molecular beacon, fluorescence, HinP1I cleavage, uHTS; DNA (cytosine-5)-methyltransferase 1 (Homo sapiens), P26358; inhibition (reported as % activation of signal), % at 10 µM; 360,000 tested, 0.83% active; AID 588458, 2011; in the data active = inhibition above about 50%
# LMPTP inh: LMPTP phosphatase inhibitors, primary screen, biochemical, fluorescence intensity, uHTS; Low molecular weight phosphotyrosine protein phosphatase (Homo sapiens), P24666; recombinant LMPTP-A, OMFP fluorogenic substrate; inhibition, % at 20 µM; 360,000 tested, 0.22% active;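 active = compounds that cut the enzyme signal by at least half of the control window in the single-dose screen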;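 note: plate controls were DMSO wells with enzyme plus substrate for no effect and substrate without enzyme for full effect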
#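 Test system: LMPTP-A phosphatase enzyme; input: 0.625 nM LMPTP-A final; reagent: OMFP substrate, 400 µM final; compound dosing: 20 µM single dose, 3% DMSO; incubation: 50 min dark incubation at room temperature; measured by: endpoint fluorescence intensity from OMFP dephosphorylation; measure: % inhibition relative to no-enzyme and uninhibited control wells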
# SUMO1 PPI mod: modulators of SUMO1 protein-protein interactions, primary screen, biochemical, uHTS | inhibition, % at 20 µM | SUMO1 binding to a labelled peptide, TR-FRET, 1 h | 360,000 tested, 0.33% active | Small ubiquitin-related modifier 1 (Homo sapiens), P63165 | AID 602429, 2012; in the data active = inhibition above about 37%
# STEP block: STEP phosphatase inhibitors, primary screen, biochemical, fluorescence intensity, uHTS | recombinant STEP, OMFP fluorogenic substrate | inhibition, % at 20 µM | 360,000 tested, 0.25% active;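 active = inhibition at 20 µM, scaled per plate between control wells, above about 37%, limit read from the data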;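 note: 0% = DMSO with enzyme and substrate and 100% = substrate only without enzyme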
# Target sequence (P54829 whole entry, looked up): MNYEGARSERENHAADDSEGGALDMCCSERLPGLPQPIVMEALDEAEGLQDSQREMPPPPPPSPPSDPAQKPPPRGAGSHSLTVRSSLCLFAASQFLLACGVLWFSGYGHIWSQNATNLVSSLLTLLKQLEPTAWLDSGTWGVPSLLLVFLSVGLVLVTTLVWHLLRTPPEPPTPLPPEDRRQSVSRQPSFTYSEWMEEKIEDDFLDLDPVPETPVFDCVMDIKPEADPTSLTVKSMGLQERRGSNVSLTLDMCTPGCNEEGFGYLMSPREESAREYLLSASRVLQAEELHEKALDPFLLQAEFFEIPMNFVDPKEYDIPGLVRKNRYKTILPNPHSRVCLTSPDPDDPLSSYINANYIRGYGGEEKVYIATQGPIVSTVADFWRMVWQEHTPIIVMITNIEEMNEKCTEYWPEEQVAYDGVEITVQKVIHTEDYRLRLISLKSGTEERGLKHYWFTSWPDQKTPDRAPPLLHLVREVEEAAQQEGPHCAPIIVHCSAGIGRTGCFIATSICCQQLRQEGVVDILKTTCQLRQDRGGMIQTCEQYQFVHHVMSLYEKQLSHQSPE
#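 medium = Bis-Tris buffer pH 6.0, 2.5 mM DTT, 0.005% Tween 20 | test system = STEP (striatal-enriched tyrosine phosphatase) enzyme, cell-free | measure = normalized % inhibition | compound dosing = 20 µM, 1% DMSO | also added = 25 µM OMFP | schedule = reaction 20 min, ambient temperature | measured by = fluorescence read at 480 nm ex / 540 nm em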
# Scp1 inh: Scp-1 phosphatase inhibitors, primary screen, biochemical, colorimetric, uHTS; inhibition, % at 20 µM; 340,000 tested, 0.88% active; AID 493091, 2011; Carboxy-terminal domain RNA polymerase II polypeptide A small phosphatase 1 (Homo …; Recombinant Scp1, phosphopeptide, malachite green phosphate absorbance;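 active = inhibition above about 50% at 20 µM, limit read from the data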;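 note: plate controls were DMSO wells with enzyme for no effect and wells lacking enzyme for full effect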
#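 Test system – truncated SCP-1 phosphatase (76-261aa) · Reagent – Phosphorylated 17-residue peptide substrate · Incubation – 45 min room-temperature reaction, 5 min colour, 30 min stabiliser · Detection – colorimetric phosphate reagent with accelerator and stabiliser, absorbance at 630 nm · Measure – % inhibition at 20 µM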
# * marks the source's active call; other numbers are inactive results; · = no result shown. Rows were chosen to be rich in hits. Some 1.7% of all compounds tested hit in one or more screens of this group.
SMILES,DNMT1 inh,LMPTP inh,SUMO1 PPI mod,STEP block,Scp1 inh
CC1=N/C(=C/c2ccco2)C(=O)O1,93*,-1,13,9,57*
Cc1c(=O)n(OCc2cccc(F)c2)c2ccccc2[n+]1[O-],0,0,-31,18,-2
COc1cc(OC)c(N2CC(C(=O)NCCC3=CCCCC3)CC2=O)cc1Cl (configuration not stated),16,1,6,-4,-5
CCCCN1C(=O)C(CC(=O)NCc2cccc3ccccc23)CC(C(=O)N(C(C)C)C(C)C)=C1C (configuration not stated),·,0,4,·,·
CC(C)n1nnnc1C1c2ccccc2C(=O)N1CCCn1ccnc1 (configuration not stated),·,-3,2,·,·
Cn1c(=O)c(NCCO)c2c3c(cccc31)C(=O)c1ccccc1-2,142*,-14,-43,-171,-8
CC1C(=O)N(Cc2cn(Cc3ccco3)nn2)CCS(=O)(=O)N1Cc1ccc(-c2cccnc2)cc1 (configuration not stated),0,54*,18,0,·
CN1CCc2nc3sc(C(=O)C45CC6CC(CC(C6)C4)C5)c(N)c3cc2C1,78*,2,6,5,2
CCOC(=O)c1ccccc1NC(=O)/C=C/c1cc(OC)c(OC)c(OC)c1,-8,-1,43*,-2,1
O=C1CC2(CCN(C(=O)c3ccccc3[N+](=O)[O-])CC2)Oc2ccccc21,2,-2,-25,1,1
Cc1cc(N2CCCC2)nc(-c2ccccc2O)n1,0,1,69*,6,-13
Cc1ccc(NC(=O)CN2C(=O)S/C(=C\c3ccccn3)C2=O)cc1C,27,1,-3,0,-2
O=C(CN1C(=O)NC2(CCCCC2)C1=O)Nc1cc(C(F)(F)F)ccc1N1CCOCC1,2,0,2,-2,3
O=c1/c(=C\c2cc([N+](=O)[O-])cc([N+](=O)[O-])c2O)sc2nc3ccccc3n12,18,9,27,35,80*
O=C(/C=C/c1ccco1)NC1CCCC1,9,3,0,6,21
Oc1ccc(N=C/C=C/c2cccc(Br)c2)cc1-c1nc2ccccc2s1,52*,23,1,11,3
COC(=O)c1ccc2nc(-c3ccco3)c(Cc3ccc(OC)cc3C)n2c1,8,4,2,0,·
COc1ccc2nc(NC(=O)c3ccc4ncsc4c3)sc2c1,-10,-1,43*,-3,0
O=C(O)CCCCCN1C(=O)/C(=C\c2ccc(-c3ccc(Cl)cc3)o2)SC1=S,14,79*,70*,7,89*
CC(C)c1ccc(OCc2nnc(SCC(=O)N3CCCCC3)o2)cc1,-5,0,3,1,-3
COC(=O)c1sc(NC(=O)/C=C/c2ccc(C)cc2)nc1C,-6,16,-3,-1,-4
O=S(=O)(c1ccc2ccccc2c1)N1CCOCC1,-2,0,5,2,-4
c1ccc(-c2cc(NCCN3CCCCC3)c3ccccc3n2)cc1,44,90*,-10,-4,1
Cc1ccc(-n2nc(C)c(/C=N/n3c(C)n[nH]c3=S)c2Cl)cc1,1,0,38*,1,-10
CCN1C(=O)/C(=C\c2cn(-c3ccccc3)nc2-c2cccnc2)SC1=S,53*,0,8,-1,6
SMILES,DNMT1 inh,LMPTP inh,SUMO1 PPI mod,STEP block,Scp1 inh
COc1ccc(Cl)cc1Nc1nc(-c2sc(NC(=O)CC(C)C)nc2C)cs1,-33,2,55*,-3,3
N#Cc1c(N2CCCC2)nc(N)c2c(N)nc(N3CCCC3)cc12,118*,41,48*,60*,8
CCOc1ccc(NC(=O)CN(C)C(=O)C2CCCO2)cc1OCC (configuration not stated),0,0,2,0,-7
CCCCn1nnnc1C(c1ccccc1)N1CCN(c2ccc(C(F)(F)F)cn2)CC1 (configuration not stated),·,3,9,·,·
Cc1c(C=NNC(=O)c2ccc(Br)cc2)c2ccccn2c1C(=O)c1ccncc1,12,0,7,2,-6
CCC(=O)N1CCc2cc(S(=O)(=O)N(C)c3ccc(Br)cc3)ccc21,1,0,3,-2,-3
CCCCCCN1C[C@H](n2cc(COC(=O)c3ccccc3)nn2)[C@@H](O)C[C@@H]1c1ccc(C)cc1,-21,2,7,1,·
CCN(C(=O)COC(=O)CCCc1c[nH]c2ccccc12)c1c(N)n(Cc2ccccc2)c(=O)[nH]c1=O,-3,0,0,5,-1
COCCCNC(=O)CN1C(=O)COc2ccc(S(=O)(=O)N3CC(C)CC(C)C3)cc21 (configuration not stated),1,0,-1,2,-4
CC(C)CCNC(=O)NC(=O)COC(=O)c1cc(S(=O)(=O)N2CCOCC2)ccc1N1CCCCC1,-2,0,45*,4,14
COc1ccc(Cl)cc1NC(=O)COC(=O)C1CCCCC1,-6,1,1,1,-10
COCCNc1nc(NCc2cnc(C)cn2)c2sccc2n1,-2,53*,-8,2,·
CN(Cc1ccccc1)C1=CC(=[N+]2CCCC2)CC(C)(C)C1,2,0,-3,1,103*
Fc1cccc(NC(=S)NC2CCCCCCC2)c1,0,0,2,-1,1
CCc1ccc(CNc2ccc(O)cc2)cc1,75*,21,74*,15,-3
CC(C)OCCCNC(=O)C1CCN(S(=O)(=O)N2CCCCC2)CC1,-1,-1,0,2,1
COc1ccc(C2=CC3=C(Br)C(=O)C(C)(OC(=O)C4CCCC4)C(=O)C3=CO2)cc1 (configuration not stated),9,0,56*,1,4
COc1ccc(OC)c(-c2c3cc(O)c(=O)cc-3oc3cc(O)c(O)cc23)c1,150*,78*,25,16,68*
O=C(N/N=C/C=C\c1ccccc1[N+](=O)[O-])c1cccs1,0,-1,-20,0,4
C=CCC(=O)N1CCC(n2nccc2NC(=O)CCOc2ccccc2)CC1,0,-2,-7,1,-5

# Assay outcomes as filed in PubChem BioAssay.
